# Hits are enriched below; roughly 3.5% of the tested compounds scored in any of these assays.
# rCAG RNA binder – molecules binding r(CAG) RNA repeats; r(CAG) RNA repeat, TO-PRO-1 dye displacement fluorescence; inhibition, % at 3 µM; hit rate 1.3% among 370,000; AID 651821;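 active = inhibition above the plate cutoff, the mean of all test compounds on that plate plus 3 SD, cut at about 35% in these data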;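 note: 0% = DMSO alone and 100% = 100 µM mitoxantrone as full dye displacement; higher means more dye released from RNA so lower well fluorescence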
# TCR-CD3 inh – blocks the human TCR-CD3 interaction; TAMRA-labeled TCR probe fluorescence, biochemical; inhibition, % at 9.4 µM; hit rate 0.37% among 360,000; AID 651800; in the data active = inhibition above about 19%;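 note: recombinant mutant TCR 2C K166C tagged with TAMRA read by polarization; 0% = receptor in buffer alone and 100% = receptor with positive control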
# PRMT1 inh – inhibitors of human PRMT1; inhibition, % at 2.79 µM; recombinant PRMT1, activity-based probe fluorescence polarization; hit rate 1.3% among 370,000; Q99873; AID 652257;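 active = inhibition above about 21% made by adding two undisclosed values, limit read from the data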
# HTRA1 inh – inhibitors of human serine peptidase HTRA1; Q92743; recombinant HTRA1, FP-rhodamine activity-based probe, fluorescence polarization; inhibition, % at 5.96 µM; hit rate 0.5% among 340,000; AID 504803; in the data active = inhibition above about 36%;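 note: 0% = enzyme with DMSO and 100% = wells lacking enzyme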
# Target sequence (Q92743 whole entry, looked up): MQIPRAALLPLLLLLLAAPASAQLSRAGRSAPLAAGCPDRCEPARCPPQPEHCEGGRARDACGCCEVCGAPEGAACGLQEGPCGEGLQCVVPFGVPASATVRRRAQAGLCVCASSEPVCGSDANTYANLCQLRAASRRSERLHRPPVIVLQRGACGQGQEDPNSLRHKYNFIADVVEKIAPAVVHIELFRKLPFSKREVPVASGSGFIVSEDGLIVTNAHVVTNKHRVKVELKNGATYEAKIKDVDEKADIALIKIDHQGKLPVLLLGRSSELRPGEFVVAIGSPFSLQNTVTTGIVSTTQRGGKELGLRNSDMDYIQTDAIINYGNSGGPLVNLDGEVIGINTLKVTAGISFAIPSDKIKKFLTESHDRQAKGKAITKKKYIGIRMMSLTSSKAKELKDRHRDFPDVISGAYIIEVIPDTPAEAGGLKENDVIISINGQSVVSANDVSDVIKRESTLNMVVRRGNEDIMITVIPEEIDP
# SIAE primary – blocks human sialic acid acetylesterase | Q9HAT2 | SIAE FP-Rh probe binding, fluorescence polarization | inhibition, % at 9.66 µM | hit rate 0.69% among 370,000;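 active = inhibition above a cutoff: mean of compounds within the control limits plus 3 SD of those, cut at about 17% in these data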;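 note: 0% = plate median of compound wells and 100% = probe without SIAE protein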
# mABHD4 FP – ABHD4 (mouse) inhibition, primary FP screen | hit rate 0.54% among 370,000 | purified mABHD4, FP-Rh probe fluorescence polarization | Q8VD66 | inhibition, % at 8.92 µM | AID 720543;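 active = inhibition exceeding the mean over every tested compound plus 3 SD, cut at about 30% in these data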;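 note: 0% = plate median of compound wells and 100% = S159A mutant with DMSO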
#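 Test system: mABHD4 protein; Read-out basis: % inhibition; Incubation: 45 min + 60 min at 25 °C; Repeats: single replicate; Technique: fluorescence polarization with parallel and perpendicular emission, 525/598 nm; Compound: 8.92 µM, single dose; Benchmarks: full inhibition S159A mutant plus DMSO, zero as sample-well median.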
# rCAG binder conf – r(CAG) RNA repeat binding, confirmation; shares compounds with rCAG RNA binder; TO-PRO-1 dye displacement fluorescence; inhibition, % at 3 µM; hit rate 70% among 4,300; AID 652065;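 active = inhibition above a per-plate cutoff, the mean inhibition of sample wells plus 3 SD, cut at about 35% in these data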;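 note: loss of TO-PRO-1 fluorescence as compound displaces dye from 1x1 AA loop RNA; 0% = DMSO only wells and 100% = 100 µM mitoxantrone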
# dCAG dye counter – disrupts DNA CAG TO-PRO-1 complex, flagging rCAG hits. shares compounds with rCAG RNA binder. d(CAG) DNA oligo TO-PRO-1 dye displacement, fluorescence. inhibition, % at 3 µM. hit rate 94% among 4,300;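 active = inhibition above its plate's cutoff, the mean test-well inhibition plus 3 SD, cut at about 4.8% in these data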;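 note: 0% = DNA dye mix with DMSO and 100% = 100 µM mitoxantrone; hits displace the dye from DNA and so lower well fluorescence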
# PRMT1 confirm – PRMT1 (human) inhibition, FP confirmation; shares compounds with PRMT1 inh; recombinant His-PRMT1, activity-based probe fluorescence polarization; inhibition, % at 2.79 µM; hit rate 42% among 3,300; AID 687036;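 active = mean inhibition across replicates above the hit cutoff derived for the earlier primary screen, cut at about 22% in these data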
# Numbers without * were called inactive; · = not tested or not shown.
SMILES,rCAG RNA binder,TCR-CD3 inh,PRMT1 inh,HTRA1 inh,SIAE primary,mABHD4 FP,rCAG binder conf,dCAG dye counter,PRMT1 confirm
COc1cc(/C=C2\S/C(=N/S(=O)(=O)c3ccc(C)cc3)NC2=O)c([N+](=O)[O-])cc1OC,85.5*,8.9,26.9*,4.0,-20.9,9.7,84.0*,51.0*,1.6
Cc1cccc(NC(=O)CN2C(=O)N/C(=C\c3ccc(-c4cccc(C(=O)O)c4)o3)C2=O)c1,68.6*,4.5,26.9*,-13.9,1.9,5.9,73.3*,37.0*,10.5
Cc1nnc(SCC(=O)Nc2sccc2C#N)s1,7.4,6.0,8.6,1.1,0.0,7.0,·,·,·
CCOC(=O)C1=C(C)N=c2sc(=Cc3ccc(OCC(=O)O)cc3)c(=O)n2C1c1ccc(SC)cc1 (stereo unspecified),82.3*,6.2,29.6*,·,-54.4,-54.6,71.1*,36.8*,2.2
O=C(Nc1nc(-c2ccco2)c(-c2ccco2)s1)c1c(F)cccc1Cl,78.1*,7.0,53.8*,26.3,-6.7,5.1,28.2,14.0*,18.9
O=C(OCCN1CCN(C2CN(Cc3cn(Cc4ccccc4Cl)nn3)S(=O)(=O)C2)CC1)c1cc2ccccc2o1 (stereo unspecified),3.8,·,1.8,·,-2.9,4.0,·,·,·
CCC(C)NC(=O)C(NS(=O)(=O)c1ccc2c(c1)c(=O)n(C)c(=O)n2C)c1ccccc1 (stereo unspecified),0.7,-5.9,3.9,-2.3,2.8,-1.2,·,·,·
COc1ccccc1/C=C1\SC(=S)N(N2C(=O)CCCC2=O)C1=O,-0.2,1.1,0.1,-4.6,-3.1,15.8,·,·,·
Cc1ccccc1Cn1cc(COC(=O)NCCc2c[nH]c3ccccc23)nn1,2.1,·,-1.4,·,-4.3,-3.5,·,·,·
Cc1cc(/C=C(\C#N)C(=O)Nc2ccccc2)c(C)n1-c1cccnc1,-1.6,-6.8,1.1,-9.6,1.2,-3.6,·,·,·
COc1ccc(CCN2C(=O)c3cccc4c(C(=O)N5CCCCC5)ccc(c34)C2=O)cc1OC,-3.0,7.7,0.6,-1.2,6.5,3.0,·,·,·
c1ccc2cc(Cn3ccc4ccc(-c5ccc6cc[nH]c6c5)cc43)ccc2c1,30.4,·,7.5,·,7.1,25.0,·,·,·
CCOC(=O)c1c(C)nc2sc3c(c2c1-c1ccc(OC)cc1)NC(c1ccccc1)NC3=O (stereo unspecified),2.3,-9.5,0.8,-18.6,1.7,-2.4,·,·,·
O=C(COC(=O)c1cc(-c2ccco2)nc2ccccc12)NCc1ccccc1,38.1*,-1.0,35.6*,-15.0,-1.8,-2.3,9.7,3.8,9.5
Cn1cc(/C=C2\SC(=O)NC2=S)c2ccccc21,39.6*,-3.8,27.6*,16.3,4.0,9.3,32.9,10.9*,4.8
CC(C)(C)c1ccc(C(=O)CC(Sc2ccc(Cl)cc2)C(=O)O)cc1 (stereo unspecified),41.1*,5.5,72.9*,-10.5,1.0,-0.3,52.1*,17.7*,84.7*
Nc1c(C(=O)Nc2ccccc2F)sc2nc(-c3ccco3)ccc12,55.2*,7.5,46.5*,16.5,4.2,11.0,72.9*,35.2*,41.6*
Oc1ccc2ccccc2c1C=Nn1c(-c2n[nH]c3c2CCC3)n[nH]c1=S,71.5*,·,32.3*,·,2.7,24.8,60.2*,22.0*,6.0
O=C(O)c1ccc(-n2cccc2/C=C2/NC(=O)N(c3cccc(Cl)c3)C2=O)cc1,38.5*,12.3,28.7*,-22.0,-1.8,-5.4,30.6,8.8*,4.9
O=C(O)c1cc(N/N=C/c2ccc(-c3ccc(F)cc3)o2)ccc1Cl,55.7*,-3.1,34.4*,2.1,4.6,23.9,38.1*,11.8*,0.3
CCOC(=O)[C@]12CCCCC/C=C\1N(Cc1ccc(OC)cc1)C(=O)[C@H]2CC(=O)NCCC(C)C,-1.3,·,-4.3,·,1.9,-2.6,·,·,·
CCCN(CCC)Cc1c(C(=O)N/N=C/c2ccoc2)nnn1-c1nonc1N,3.4,-6.9,-1.1,-24.7,1.9,-4.0,·,·,·
COc1cc2cc(C(=O)N/N=C/c3ccc(F)cc3)[nH]c2cc1OC,3.5,7.5,-5.7,14.2,4.5,15.6,·,·,·
COc1ccc(OC)c(NC(=O)CSc2sc3c(O)cc(=O)[nH]c3c2C#N)c1,47.9*,6.2,25.6*,-11.2,-8.3,12.3,21.8,10.1*,12.6
COC(=O)c1ccccc1CSc1nsc(/C=C/N(C)C)c1C#N,·,·,·,-5.9,·,·,·,·,·
SMILES,rCAG RNA binder,TCR-CD3 inh,PRMT1 inh,HTRA1 inh,SIAE primary,mABHD4 FP,rCAG binder conf,dCAG dye counter,PRMT1 confirm
N=C1/C(=C\c2ccc(SCc3ccco3)o2)C(=O)N=C2SC=NN12,41.1*,-12.9,51.1*,-108.3,-60.4,-119.4,32.3,8.4*,12.1
O=C(Cn1nnc(-c2ccc(N3CCOCC3)cc2)n1)c1cccc(F)c1,3.6,·,4.2,·,-2.1,0.6,·,·,·
COc1ccc(-n2c(COc3ccc(Cl)cc3)nnc2SCC(=O)Nc2ccc(Oc3ccccc3)cc2)cc1,8.0,·,-0.2,·,-1.8,-11.8,·,·,·
C[C@@H]1ON(C)[C@H]2C[C@H]3c4[nH]c5c(-c6ccccc6)cccc5c4CCN3C[C@@H]12,7.5,-1.3,-2.9,·,4.4,3.1,·,·,·
CCOC(=O)c1ccc(NC(=O)c2c(NC(=O)CCC(=O)O)sc3c2CCCCC3)cc1,43.0*,-4.0,43.8*,·,-4.8,2.4,34.4,10.4*,4.7
Cc1ccc(NC(=O)CN2C(=O)S/C(=C/c3ccc(-c4cc(C(=O)O)ccc4C)o3)C2=O)cc1C,46.1*,-2.9,28.2*,-29.2,-23.1,20.2,90.8*,73.8*,9.7
CCOC(=O)C1=C(C)N=c2s/c(=C\c3ccc(OCC(=O)O)cc3)c(=O)n2C1c1ccccc1 (stereo unspecified),74.7*,4.4,34.1*,-23.7,-17.3,-35.7,76.6*,34.9*,9.4
COc1ccccc1OCC(=O)Nc1nnc(-c2ccco2)s1,57.9*,14.8,73.0*,-0.5,3.3,8.8,7.9,2.8,2.4
CCCCN1CCN(C(=O)C2CCN(S(=O)(=O)c3ccc4[nH]c(=O)oc4c3)CC2)CC1,6.7,·,1.6,·,5.9,-0.8,·,·,·
Cc1cc(C(F)(F)F)n(-c2nc(C(=O)NNS(=O)(=O)c3ccccc3)cs2)n1,21.8,-6.2,-2.0,-3.6,-2.5,-5.9,·,·,·
CCN(CC)c1ccc(C=Nn2c(-c3ccc(F)cc3)n[nH]c2=S)c(O)c1,64.3*,·,36.5*,·,4.8,20.9,52.0*,15.7*,34.9*
O=C(O[C@H]1CC[C@@]23CCCN2C(=O)CCC[C@H]3C1)N1CCOCC1,·,·,1.9,·,-0.9,9.4,·,·,·
COCCNC(=S)N1C[C@H]2CON(C)[C@H]2C[C@H]1c1ccccc1Br,2.4,5.8,-2.0,·,0.8,-3.0,·,·,·

# Source: PubChem (The Scripps Research Institute Molecular Screening Center)
